Experimental data taken from ChEMBL document CHEMBL1138512, “A class of 2,4-bisanilinopyrimidine Aurora A inhibitors with unusually high selectivity against Aurora B” (J Med Chem, 2009).

Columns and labels:
[1] = molecular target: T1, Aurora kinase A (Homo sapiens, UniProt O14965); assay: Inhibition of N-terminal flag-tagged Aurora A expressed in Escherichia coli BL21-DE3 by ELISA
T1 sequence (O14965 whole entry): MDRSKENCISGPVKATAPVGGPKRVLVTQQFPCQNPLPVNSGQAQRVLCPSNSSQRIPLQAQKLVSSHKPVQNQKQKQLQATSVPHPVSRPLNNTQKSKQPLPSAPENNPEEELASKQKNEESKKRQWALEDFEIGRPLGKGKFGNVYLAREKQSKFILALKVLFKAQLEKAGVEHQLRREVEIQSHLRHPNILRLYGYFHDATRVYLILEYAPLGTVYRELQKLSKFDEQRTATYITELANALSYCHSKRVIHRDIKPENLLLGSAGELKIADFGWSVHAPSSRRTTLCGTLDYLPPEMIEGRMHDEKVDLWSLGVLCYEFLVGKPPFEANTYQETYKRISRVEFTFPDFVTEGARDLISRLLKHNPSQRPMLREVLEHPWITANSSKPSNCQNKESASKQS

[2] = system: HT-29; assay: Antiproliferative activity against human HT-29 cells after 4 days by celltiter assay; format: functional, cell-based; conditions: HT-29, 96 h
[3] = system: HCT-116; assay: Antiproliferative activity against human HCT116 cells after 4 days by celltiter assay; format: functional, cell-based; conditions: HCT-116, 96 h
[4] = molecular target: T2, Aurora kinase B (Homo sapiens, UniProt Q96GD4); assay: Inhibition of N-terminal flag-tagged Aurora B expressed in Escherichia coli BL21-DE3 by ELISA
T2 sequence (Q96GD4 whole entry): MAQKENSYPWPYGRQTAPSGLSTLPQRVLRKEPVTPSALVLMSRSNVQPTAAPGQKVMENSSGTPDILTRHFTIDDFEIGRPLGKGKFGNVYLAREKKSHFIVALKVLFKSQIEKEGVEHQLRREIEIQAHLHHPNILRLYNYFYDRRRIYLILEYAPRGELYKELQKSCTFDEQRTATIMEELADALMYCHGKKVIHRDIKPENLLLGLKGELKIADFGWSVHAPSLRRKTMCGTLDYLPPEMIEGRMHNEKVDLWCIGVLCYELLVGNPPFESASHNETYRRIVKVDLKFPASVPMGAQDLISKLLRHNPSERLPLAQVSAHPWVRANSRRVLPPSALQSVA

[5] = molecular target: T2, Aurora kinase B; assay: Inhibition of Aurora B in human HCT116 cells assessed as complete loss of phospho-histone H3 staining by immunofluorescence assay
[6] = molecular target: T2, Aurora kinase B; assay: Inhibition of Aurora B in human HT29 cells assessed as complete loss of phospho-histone H3 staining by immunofluorescence assay; format: cell-based, HT-29
Method in brief: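 Immunofluorescence for phospho-S10 histone H3 in HCT116 or HT29 cells, scored visually. Value taken as the lowest inhibitor concentration giving complete loss of staining, so it lies above the IC50. Units µM.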

| IC50 [1] [nM] | other results | Compound |
| --- | --- | --- |
| 49 | – | CCCNC(=O)c1ccc(Nc2nc(Nc3ccc(O)cc3)ncc2F)cc1 |
| 490 | – | Oc1ccc(Nc2ccnc(Nc3ccc(O)cc3)n2)cc1 |
| 25 | – | O=C(Nc1ccc(F)cc1)c1ccc(Nc2nc(Nc3ccc(O)cc3)ncc2F)cc1 |
| 11000 | – | CCCc1cnc(Nc2ccc(O)cc2)nc1Nc1ccc(O)cc1 |
| 50 | – | Cc1cccc(NC(=O)c2ccc(Nc3nc(Nc4ccc(O)cc4)ncc3F)cc2)c1 |
| – | IC50 [2]: 150 nM; IC50 [3]: 100 nM | O=C(O)c1ccc(Nc2ncc3c(n2)-c2ccc(Cl)cc2C(c2c(F)cccc2F)=NC3)cc1 [MLN-8054] |
| 180 | – | Cc1cccc(Nc2nc(Nc3ccc(O)cc3)ncc2F)c1 |
| 51 | – | CC(C)NC(=O)c1ccc(Nc2nc(Nc3ccc(O)cc3)ncc2F)cc1 |
| 14 | – | O=C(Nc1ccc(Nc2nc(Nc3ccc(O)cc3)ncc2F)cc1)c1ccccc1F |
| 23 | – | N#Cc1cnc(Nc2ccc(O)cc2)nc1Nc1ccc(O)cc1 |
| 150 | – | CCc1cnc(Nc2ccc(O)cc2)nc1Nc1ccc(O)cc1 |
| 59 | – | O=C(Nc1cccc(F)c1)c1ccc(Nc2nc(Nc3ccc(O)cc3)ncc2F)cc1 |
| 130 | – | COc1ccc(Nc2ncc(F)c(Nc3ccc(OC)cc3)n2)cc1 |
| – | IC50 [2]: 7200 nM; IC50 [4]: 1400 nM; IC50 [5]: > 12000 nM; IC50 [6]: > 30000 nM; IC50 [3]: 850 nM | O=C(Nc1ccc(Nc2nc(Nc3ccc(O)cc3)ncc2F)cc1)c1ccccc1Cl |
| 34 | – | Cc1cnc(Nc2ccc(O)cc2)nc1Nc1ccc(O)cc1 |
| 20 | – | Cc1ccccc1NC(=O)c1ccc(Nc2nc(Nc3ccc(O)cc3)ncc2F)cc1 |
| 9 | – | O=C(Nc1ccccc1F)c1ccc(Nc2nc(Nc3ccc(O)cc3)ncc2F)cc1 |
| 78 | – | COc1ccc(Nc2nc(Nc3ccc(O)cc3)ncc2F)cc1 |
| 14 | – | Oc1ccc(Nc2ncc(C(F)(F)F)c(Nc3ccc(O)cc3)n2)cc1 |
| 140 | – | O=C(Nc1cccc(Cl)c1)c1ccc(Nc2nc(Nc3ccc(O)cc3)ncc2F)cc1 |
| > 17000 | – | Cc1nc(Nc2ccc(O)cc2)nc(Nc2ccc(O)cc2)c1C |
| 64 | – | O=C(Nc1ccc(Cl)cc1)c1ccc(Nc2nc(Nc3ccc(O)cc3)ncc2F)cc1 |
| 75 | – | Cc1ccc(Nc2nc(Nc3ccc(O)cc3)ncc2F)cc1 |
